{"data": "Assay results gathered from unrelated publications", "target": "Mitogen-activated protein kinase kinase kinase kinase 1 (MAP4K1, Homo sapiens, UniProt Q92918)", "note": "Each line is one published result; the experiments were not run side by side."}
{"Compound": "Cc1c(NC(=O)c2cc(C(N)=O)nc3cc(F)ccc23)c(C(F)(F)F)nn1Cc1ccc(C#N)cc1", "assay": "cell-free assay, competition with immobilised ligand", "conditions": "1 µM", "remaining binding [%]": 100}
{"Compound": "COc1ccnn2ncc(-c3ccnc(N(C)C)n3)c12", "assay": "binding", "conditions": "1 µM", "remaining binding [%]": 100}
{"Compound": "CNC(=O)[C@@H]1CC[C@@H](n2c(-c3ccc4cnccc4c3)nc3ccc(C(=O)NCc4cccc(C(N)=O)c4)cc32)C1", "assay": "binding, competition with immobilised ligand", "conditions": "1 µM", "remaining binding [%]": 82}
{"Compound": "O=C(c1ccc(Nc2ncc(Cl)c(-c3cc4ccccc4s3)n2)cc1)N1CCC(N2CCCC2)CC1", "assay": "binding, competition with immobilised ligand", "conditions": "1 µM", "remaining binding [%]": 26}
{"Compound": "CN(C)c1nccc(-c2cnn3ncccc23)n1", "assay": "binding", "conditions": "1 µM", "remaining binding [%]": 100}
{"Compound": "CCN1CCN(Cc2ccc(C(=O)Nc3ccc(C)c(Oc4ccc5c(c4)CC(=O)N5)c3)cc2C(F)(F)F)CC1", "assay": "binding, competition with immobilised ligand", "conditions": "1 µM", "remaining binding [%]": 90}
{"Compound": "N[C@H]1CCN(c2nccc(-c3cnn4ncccc34)n2)C1", "assay": "binding", "conditions": "1 µM", "remaining binding [%]": 100}
{"Compound": "O=C(Nc1c[nH]nc1C(=O)NC1CCNCC1)c1cc(F)cc(F)c1", "assay": "binding, competition with immobilised ligand", "conditions": "1 µM", "remaining binding [%]": 100}
{"Compound": "COCCOc1nc(-c2ccc(Cl)nc2)nc2c1CN(C(=O)c1ncn3ccccc13)CC2", "assay": "cell-free assay, competition with immobilised ligand", "conditions": "0.1 µM", "remaining binding [%]": 92}
{"Compound": "CN(C)c1ncc(F)c(-c2cnn3ncccc23)n1", "assay": "binding", "conditions": "1 µM", "remaining binding [%]": 100}
{"Compound": "C=CC(=O)N1CCC(C(=O)NCC(=O)N2CCN(c3nc(-c4cnc(N)nc4C(F)F)nc(N4CCOCC4)n3)CC2)CC1", "assay": "binding, competition with immobilised ligand", "conditions": "1 µM", "remaining binding [%]": 100}
{"Compound": "CNC(=O)Nc1ccc2c(c1)[C@@]1(CC2)OC(=O)N(CC(=O)N(Cc2ccc(F)cc2)[C@@H](C)C(F)(F)F)C1=O", "assay": "cell-free assay, competition with immobilised ligand", "conditions": "1 µM", "remaining binding [%]": 90}
{"Compound": "c1cncc(-c2cccc(Nc3nccc(NC4CCCCC4)n3)c2)c1", "assay": "binding, competition with immobilised ligand", "conditions": "10 µM", "remaining binding [%]": 39}
{"Compound": "Cc1cnn2ncc(-c3ccnc(N(C)C)n3)c2c1", "assay": "binding", "conditions": "1 µM", "remaining binding [%]": 99}
{"Compound": "Cc1cc(-n2nc(Cc3cc(F)cc(C(F)(F)F)c3)nc2C)ccc1C(N)=O", "assay": "cell-free assay, competition with immobilised ligand", "conditions": "1 µM", "remaining binding [%]": 100}
{"Compound": "C[C@@H]1CCN(c2nccc(-c3cnn4ncccc34)n2)C1", "assay": "binding", "conditions": "1 µM", "remaining binding [%]": 100}
{"Compound": "CO[C@H]1CC[C@H](CNc2ccc(S(=O)(=O)NC(=O)c3ccc(N4CCN(CC5=C(c6ccc(Cl)cc6)CC(C)(C)CC5)CC4)cc3Oc3cnc4[nH]ccc4c3)cc2[N+](=O)[O-])CC1", "assay": "cell-free assay, competition with immobilised ligand", "conditions": "1 µM", "remaining binding [%]": 69}
{"Compound": "Cc1cnc(Nc2ccc(C(=O)N3CCC(N4CCCC4)CC3)cc2)nc1-c1cc2ccccc2s1", "assay": "binding, competition with immobilised ligand", "conditions": "1 µM", "remaining binding [%]": 22}
{"Compound": "N#Cc1ccc(Nc2ccc3[nH]c(=O)[nH]c3c2)c(Cl)c1", "assay": "cell-free assay, competition with immobilised ligand", "conditions": "1 µM", "remaining binding [%]": 100}
{"Compound": "CN(C)c1nccc(-c2cnc3ncccn23)n1", "assay": "binding", "conditions": "1 µM", "remaining binding [%]": 100}
{"Compound": "O=C(NCCCN1CCOCC1)c1ccc(Nc2ncc(Cl)c(-c3ccc(Cl)s3)n2)cc1", "assay": "binding, competition with immobilised ligand", "conditions": "1 µM", "remaining binding [%]": 17}
{"Compound": "C[C@H](c1ccnc(Nc2nc3ccc(-c4cc(N(C)C)ncn4)cc3[nH]2)c1)N1CCN(C(=O)CC(F)(F)F)CC1", "assay": "cell-free assay, competition with immobilised ligand", "conditions": "0.1 µM", "remaining binding [%]": 51}
